SIAE inh – blocks human sialic acid acetylesterase; actives 0.69% (n = 370,000); AID 1053197; SIAE FP-Rh probe binding, fluorescence polarization; Q9HAT2; inhibition, % at 9.66 µM;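 active means inhibition above a cutoff: mean of compounds within the control limits plus 3 SD of those, cut at about 17% in these data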
TCR-CD3 inh – blocks the human TCR-CD3 interaction; TAMRA-labeled TCR probe fluorescence, biochemical; inhibition, % at 9.4 µM; actives 0.37% (n = 360,000);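 further: recombinant mutant TCR 2C K166C tagged with TAMRA read by polarization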
HTRA1 inh – HTRA1 (human) protease inhibition; Q92743; recombinant HTRA1, FP-rhodamine activity-based probe, fluorescence polarization; inhibition, % at 5.96 µM; actives 0.5% (n = 340,000); in the data active means inhibition above about 36%
ABHD4 inh – inhibits mouse alpha/beta hydrolase domain 4 | Q8VD66 | purified mABHD4, FP-Rh probe fluorescence polarization | inhibition, % at 8.92 µM | actives 0.54% (n = 370,000);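 active means inhibition exceeding the mean over every tested compound plus 3 SD, cut at about 30% in these data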
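Test system: mouse ABHD4 enzyme, wild type. Reagent: FP-Rh fluorescent activity-based probe, added after compound pre-incubation. Timing: pre-incubation 45 min, probe exposure 60 min, at 25 °C. Technique: FP readout, ex 525 nm / em 598 nm. Benchmarks: high control S159A mutant with DMSO, low control median of compound wells.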
PRMT1 FP inh – blocks human protein arginine methyltransferase 1; Q99873; inhibition, % at 2.79 µM; AID 652257; recombinant PRMT1, activity-based probe fluorescence polarization; actives 1.3% (n = 370,000);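 active means inhibition above about 21% made by adding two undisclosed values, limit read from the data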
Target sequence (Q99873 whole entry, looked up): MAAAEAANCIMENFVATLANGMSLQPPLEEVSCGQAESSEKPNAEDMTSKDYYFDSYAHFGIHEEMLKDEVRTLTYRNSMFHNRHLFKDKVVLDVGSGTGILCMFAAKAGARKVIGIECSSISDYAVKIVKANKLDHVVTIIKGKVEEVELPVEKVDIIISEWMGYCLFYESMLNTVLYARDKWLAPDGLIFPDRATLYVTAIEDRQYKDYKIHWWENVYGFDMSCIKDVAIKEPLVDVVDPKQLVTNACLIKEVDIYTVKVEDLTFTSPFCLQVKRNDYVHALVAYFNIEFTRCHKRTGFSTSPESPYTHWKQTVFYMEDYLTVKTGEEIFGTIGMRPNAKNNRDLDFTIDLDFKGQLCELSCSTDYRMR
BSA TAMRA ctr – counter-screen for TCR-CD3 interaction inhibitors: BSA probe; inhibition, % at 9.4 µM; AID 652035; TAMRA-labeled BSA probe fluorescence counterscreen; shares compounds with TCR-CD3 inh; actives 10% (n = 1,200); in the data active means inhibition above about 23%
TCR-CD3 conf – TCR-CD3 interaction inhibition, confirmation. TAMRA-labeled TCR probe fluorescence binding assay. AID 652036. actives 48% (n = 1,200). shares compounds with TCR-CD3 inh. inhibition, % at 9.4 µM
Numbers stand for hits; – = inactive; · = no result given. Most compounds without a hit are left out; they make up all but 2.7% or so of the library. Unless noted, no stated cut-off is given here; in the data, active means inhibition above about 19%; inactive means the rest.

SMILES	SIAE inh	TCR-CD3 inh	HTRA1 inh	ABHD4 inh	PRMT1 FP inh	BSA TAMRA ctr	TCR-CD3 conf
COCCN(C(=O)COC(=O)c1cc2c(s1)CCC2)c1c(N)n(Cc2ccccc2)c(=O)[nH]c1=O	–	26.5	–	–	–	–	37.2
CC(C)c1ccc(NC(=O)C(c2ccccc2)N2CCOCC2)cc1 (centres undefined)	–	23.7	–	–	–	–	–
Cc1ccc(-c2nc3c(C)cc(Br)cn3c2Cc2ccsc2)cc1	–	23	·	–	–	–	–
CC1SC(=NC(=O)C(C)N2C(=O)c3ccccc3C2=O)NC1=O (centres undefined)	–	103.8	–	–	–	–	–
COc1ccc(Cl)cc1C(=O)NNC(=O)COC(=O)c1ccc(Br)o1	–	20	–	–	–	–	–
NS(=O)(=O)c1ccc(N=Nc2c[nH]c(=O)c(O)c2)cc1	–	26.0	–	–	26.6	–	36.3
CC(=O)NC(CC(=O)NNC(=O)c1cc2ccccc2cc1O)c1ccccc1 (centres undefined)	–	50	–	–	–	–	31
COC(=O)[C@]12C[C@H](CC(=O)NCc3cccc(C(F)(F)F)c3)C(=O)N(Cc3ccco3)C1=C[C@H](COCc1ccccc1)O[C@@H]2C	–	·	·	–	–	·	·
COc1ccc(C2SCCN2C(=S)Nc2cccc(C(F)(F)F)c2)cc1 (centres undefined)	–	–	–	–	–	·	·
CC1=NN(C(=O)c2ccccc2F)C(O)(c2ccc(Cl)cc2)C1 (centres undefined)	–	23	–	–	–	–	–
Cc1ccc(S(=O)(=O)Nc2ccccc2F)cc1C(=O)NNC(=O)c1ccccc1O	–	19	–	–	–	–	25
CCCn1cc(SCC(=O)NCc2ccco2)c2ccccc21	–	–	–	–	–	·	·
COc1ccc(OCc2cc(C(=O)N[C@H]3CCCCNC3=O)no2)c(Cl)c1	–	21.4	–	–	–	–	–
CN(C(=O)c1cccc(S(=O)(=O)N2CCCC2)c1)C1CCCCC1	–	23	–	–	–	–	–
CCCCNC(=O)C1(C)CCN1C(=O)c1cc(-c2cccs2)oc1C (centres undefined)	–	–	·	–	–	·	·
COC(=O)c1cccc(/C=N/NC(N)=S)c1O	–	33.8	–	–	–	–	–
COc1ccc2nc(C)cc(SCC(=O)N/N=C/c3cccc4ccccc34)c2c1	–	–	–	–	–	·	·
COc1ccc(NC(=O)NNC(=O)c2cc3ccccc3cc2O)cc1	–	25	–	–	–	–	22
O=[N+]([O-])c1cc(CN2CCN(c3cccc(C(F)(F)F)c3)CC2)c2cccnc2c1O	–	–	·	–	–	·	·
S=C(NCC1CCCO1)N1CCN(c2ccccc2)CC1 (centres undefined)	–	–	–	–	–	·	·
Cc1c(OC(C(=O)O)c2ccccc2)ccc2c1oc(=O)c1ccccc12 (centres undefined)	–	19.5	–	–	–	–	–
COc1ccccc1N(C)S(=O)(=O)c1ccc(C(=O)OCC(=O)c2c[nH]c3ccccc23)cc1	–	19.9	–	–	–	–	–
O=C(NCCCN1CCOCC1)C1Nc2ccc(OC(F)(F)F)cc2C2C=CCC12 (centres undefined)	–	–	–	–	–	·	·
Nc1ncnc2c1ncn2-c1ccccc1Cl	–	–	–	–	–	·	·
O=C(O)C1=CC[C@@H](c2ccc(Cl)cc2)N(S(=O)(=O)c2ccc(Cl)cc2)[C@H]1c1ccccc1	–	36.4	–	–	–	–	–
SMILES	SIAE inh	TCR-CD3 inh	HTRA1 inh	ABHD4 inh	PRMT1 FP inh	BSA TAMRA ctr	TCR-CD3 conf
COC(=O)COc1ccc(C(C2C(=O)CC(C)(C)CC2=O)C2C(=O)CC(C)(C)CC2=O)cc1	–	20	–	–	–	–	–
COc1ccccc1NS(=O)(=O)c1cccc(NC(=O)Nc2cccc(Cl)c2)c1	–	36	–	–	–	–	–
COc1ccc(-c2nn(-c3ccccc3)cc2/C=N/NC(=O)c2cccc(S(=O)(=O)Nc3ccccc3Cl)c2)cc1	–	20	–	–	–	–	22
COc1ccc(OC)c(C2NC(=O)CCC2[N+](=O)[O-])c1 (centres undefined)	–	–	–	–	–	·	·
Cc1ccccc1CCN(C(=O)c1csnn1)C(C(=O)NC1CCCC1)c1ccncc1 (centres undefined)	–	–	–	–	–	·	·
O=C(/C=C/c1ccco1)Nc1nc(-c2ccccc2)cs1	–	–	–	–	–	·	·
CC(NC(=O)COC(=O)C1CCCCC1)c1ccccc1 (centres undefined)	–	–	–	–	–	·	·
Cn1cc(Br)c(C(=O)Nc2c(F)c(F)c(F)c(F)c2F)n1	–	–	–	–	–	·	·
CCc1nc2ccc(C(=O)NCc3ccc4c(c3)OCO4)cn2c1N(C)Cc1cccs1	–	–	·	–	–	·	·
COc1ccccc1CC1CC(=O)N(c2cccc(Cl)c2C)C1=O (centres undefined)	–	19.2	–	–	–	–	–
CCC(=O)Nc1ccc(/C(C)=N/NC(=O)c2c(-c3ccccc3Cl)noc2C)cc1	–	21.4	–	–	–	–	–
COC(=O)C1CN(Cc2ccccc2)CCS(=O)(=O)N1Cc1cn(Cc2ccc(F)cc2)nn1 (centres undefined)	–	·	·	–	–	·	·
Cc1ccnc(SCc2cc(=O)c(OC(=O)c3ccc(C)c([N+](=O)[O-])c3)co2)n1	–	·	·	–	–	·	·
CCC(=O)N(Cc1cc2c(C)ccc(C)c2[nH]c1=O)C1CCCCC1	–	28.9	–	–	–	–	–
Cc1ccccc1NC(=O)[C@@H]1CC(=O)O[C@@H]1c1ccccc1	–	·	·	–	–	·	·
O=C(O)C1CC=CCC1C(=O)N1CCN(c2nc(-c3ccccc3Cl)c3cc(Br)ccc3n2)CC1 (centres undefined)	–	51.8	–	–	–	–	–
O=C(Nc1ccc(N2C(=O)CC(c3ccccc3)C2=O)c(Cl)c1)c1ccccn1 (centres undefined)	–	·	·	–	–	·	·
Cc1nn2c(-c3cccc(NC(=O)c4ccco4)c3)nnc2c2ccccc12	–	19.6	–	–	–	–	–
CCCCc1c(-c2ccccc2OC)ncn1C1CCCCC1	–	21	·	–	–	–	–
Cc1occc1C(=O)NCc1cccs1	–	–	–	–	–	·	·
Cc1noc(C)c1C(=O)OC(C)C(=O)Nc1ccc([N+](=O)[O-])cc1C(F)(F)F (centres undefined)	–	–	–	–	–	·	·
C=CCNc1nc(Cl)nc(Nc2cc(Cl)ccc2OC)n1	–	–	–	–	–	·	·
CC1=NN(C(=O)c2ccccc2)C(O)(c2ccc(Br)cc2)C1 (centres undefined)	–	24	–	–	–	–	25
COc1ccc(-c2nn(-c3ccccc3)cc2/C=C/C(=O)N(C)CC(=O)Nc2cccc(F)c2)cc1OC	–	26.3	–	–	–	–	26.1
Cn1c(SCC(=O)c2ccc(O)c(O)c2)nnc1-c1cccs1	–	23	–	–	–	–	–
C[n+]1c(-c2ccccc2)cc2c(=Cc3ccccc3)c3ccccc3n21	–	–	–	–	–	·	·
O=C(c1ccccc1F)N1N=C(C(F)(F)F)CC1(O)c1ccccc1 (centres undefined)	–	–	–	–	–	·	·

From PubChem
